High-throughput results (PubChem BioAssay)
The list is not random: actives were taken first. Their share in the collection is about 3.7%.
EP2 antag: blocks the human prostaglandin E2 receptor EP2; C6 glioma cells expressing human EP2, cAMP TR-FRET; cells stimulated with saturating PGE2; inhibition, % at 25 µM; hit rate 0.52% among 260,000;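 active = percent inhibition above 40 after rounding to a whole number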;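 note: rat C6 glioma host cells with rolipram phosphodiesterase inhibitor present; the protocol text gives 20 µM as final concentration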
EP2 mod: modulators of human EP2 prostaglandin E2 receptor; P43116; EP2-expressing cells, cAMP HTRF FRET, PGE2 co-stimulation; induction, % at 25 µM; hit rate 0.83% among 260,000; AID 940;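 active = compounds whose cAMP rise, as percent of the full-agonist control response, exceeds 60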;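 note: rat C6 glioma line stably carrying human EP2 under a CMV promoter; the protocol text gives 20 µM as final concentration; 100% = response of wells given 1 µM PGE2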
OX1R antag-1: human HCRTR1 antagonism; AID 434989; hit rate 0.43% among 330,000; CHO/OX1R cells, Fluo-8 calcium fluorescence, orexin A; inhibition, % at 5 µM; O43613;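 active = inhibition above its plate's threshold, mean inhibition of all tested compounds on the plate plus 3 SD, cut at about 37% in these data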;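 note: 0% = orexin A challenge wells and 100% = SB-334867-A antagonist wells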
GPR7 antag: blocks human GPR7 receptor signaling. P48145. GPR7-expressing cells, fluorescence antagonist assay. inhibition, % at 4.4 µM. hit rate 1.1% among 290,000; in the data active = inhibition above about 16%, passing the limit was not always enough;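 note: cells stimulated with the agonist NPW; 0% = agonist with vehicle and 100% = vehicle without agonist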
Target sequence (P48145 whole entry, looked up): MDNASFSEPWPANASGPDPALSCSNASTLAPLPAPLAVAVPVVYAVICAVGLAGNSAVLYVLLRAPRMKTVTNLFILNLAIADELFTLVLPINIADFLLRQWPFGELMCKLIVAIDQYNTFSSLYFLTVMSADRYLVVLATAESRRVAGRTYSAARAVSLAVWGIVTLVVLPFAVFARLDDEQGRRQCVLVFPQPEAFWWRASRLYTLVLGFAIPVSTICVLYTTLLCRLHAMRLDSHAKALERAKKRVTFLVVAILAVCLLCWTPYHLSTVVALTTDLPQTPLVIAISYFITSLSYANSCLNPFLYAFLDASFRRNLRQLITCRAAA
OX1R antag-2: OX1R (human) antagonism. hit rate 1.8% among 330,000. inhibition, % at 6.6 µM. OX1R-expressing cells, FRET antagonist read-out. AID 485270. O43613; in the data active = inhibition mostly above about 38%, no sharp cut-off; inactive = mostly below about 40%;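 note: 0% = agonist challenge alone and 100% = reference antagonist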
CHO parental Ca: counter-screen for OX1R antagonists: effect in parental CHO cells | AID 463079 | hit rate 0.63% among 330,000 | parental CHO-K1, ATP-induced calcium, Fluo-8 fluorescence | inhibition, % at 5.6 µM;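 active = inhibition above that plate's mean sample inhibition plus 3 SD, cut at about 26% in these data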;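 note: 0% = ATP-challenged DMSO wells and 100% = DMSO wells without ATP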
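Assay system – parental CHO cells · Reagent – ATP stimulus · Detection – intracellular calcium via Fluo-8 no-wash fluorescent dye · Evaluation – percent inhibition of ATP-evoked calcium rise, normalized to controls · Controls – ATP wells versus no-ATP DMSO wells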
* = called active by the depositor.

`O=C(COC(=O)c1ccc([N+](=O)[O-])s1)NC(=O)NCc1ccccc1` gave EP2 antag 4, EP2 mod -70, OX1R antag-1 -7, GPR7 antag 9, OX1R antag-2 49* and CHO parental Ca -7.
COc1ccc2c(c1)S/C(=C\C(=O)c1ccncc1)N2C was read as EP2 antag 5, EP2 mod 2, OX1R antag-1 -10, GPR7 antag -5, OX1R antag-2 25 and CHO parental Ca -7.
C(=N\Nc1nc(-c2ccccn2)nc2ccccc12)/c1ccccc1 was read as EP2 antag 11, EP2 mod 69*, OX1R antag-1 31, GPR7 antag -18, OX1R antag-2 12 and CHO parental Ca 14.
`O=c1cc(-c2c(F)c(F)c(F)c(F)c2F)oc2c(F)c(F)c(F)c(F)c12` gave EP2 antag 10, EP2 mod -28, OX1R antag-1 43*, GPR7 antag 6, OX1R antag-2 45* and CHO parental Ca 68*.
Screening O=C(CSC1=NCCS1)NC(c1ccccc1)c1ccccc1 returned EP2 antag 5, EP2 mod 10, OX1R antag-1 -9, GPR7 antag 0, OX1R antag-2 19 and CHO parental Ca -22.
COc1cc(NC(=O)[C@H]2CCCN2S(=O)(=O)c2cccc3cccnc23)cc(OC)c1OC was read as OX1R antag-1 -15, OX1R antag-2 41 and CHO parental Ca -19.
Nc1n[nH]c2cc(=O)n(-c3ccc(Cl)cc3)nc12 was read as EP2 antag 5, EP2 mod 27, OX1R antag-1 -1, GPR7 antag -9, OX1R antag-2 46* and CHO parental Ca -7.
`COc1ccccc1CCNC(=O)C(=O)NCCC1CCCCN1S(=O)(=O)c1ccccc1` (centres undefined) gave OX1R antag-1 -2, OX1R antag-2 60* and CHO parental Ca -31.
Screening O=[N+]([O-])c1ccc(S(=O)(=O)N2CCN(C3CCN(Cc4ccccc4)CC3)CC2)cc1 returned OX1R antag-1 -12, GPR7 antag 0, OX1R antag-2 63* and CHO parental Ca -15.
`COc1ccc2[nH]c3c(c2c1)CCn1c-3nc2ccccc2c1=O` gave EP2 mod 24, OX1R antag-1 9, GPR7 antag 2, OX1R antag-2 47* and CHO parental Ca -7.
Screening CC1CC(C)CN(C(=O)CNC(=O)c2ccc3ccccc3c2)C1 (centres undefined) returned OX1R antag-1 -18, GPR7 antag -5, OX1R antag-2 74* and CHO parental Ca -10.
`CC(C)(C)C(=O)NC(=S)NNC(=O)c1ccncc1` gave EP2 antag 5, EP2 mod 20, OX1R antag-1 -8, GPR7 antag -8, OX1R antag-2 8 and CHO parental Ca -6.
`Cc1ccc(S(=O)(=O)N(CC(=O)N2CCC(C)CC2)c2cccc(C)c2)cc1` gave EP2 antag 4, EP2 mod 25, OX1R antag-1 -31, GPR7 antag 9, OX1R antag-2 14 and CHO parental Ca -28.
For O=C1c2cc([N+](=O)[O-])ccc2-c2ccc3c4ccc5c6c(ccc(c7ccc1c2c73)c64)C(=O)c1cc([N+](=O)[O-])ccc1-5 the results were EP2 antag 33 and EP2 mod 30.
Screening COCCNc1nnnc2c1sc1nc(N3CCOCC3)c3c(c12)CCCC3 returned EP2 antag 8, EP2 mod 4 and GPR7 antag -11.
`CCOC(=O)c1ccccc1NC1c2ccccc2C(=O)N1c1ccc(C)cn1` (centres undefined) gave EP2 antag 6, EP2 mod 52, OX1R antag-1 -22, GPR7 antag -1, OX1R antag-2 5 and CHO parental Ca -5.
`CCOc1ccc(N=Nc2c(=O)[nH]n3c(=O)cc(C)[nH]c23)cc1` gave EP2 antag 19, EP2 mod 8, OX1R antag-1 -2, GPR7 antag -4, OX1R antag-2 59* and CHO parental Ca -13.
For CC(C)(C)C(=O)NC(C(N)=O)=C(Cl)Cl the results were EP2 antag 7, EP2 mod 6, OX1R antag-1 -8, GPR7 antag -4, OX1R antag-2 10 and CHO parental Ca -7.
For CCOC(=O)/C=C/C(=O)Nc1ccc(Oc2ccccc2)cc1 the results were EP2 antag 2, EP2 mod -40, OX1R antag-1 33, GPR7 antag 20, OX1R antag-2 10 and CHO parental Ca 44*.
O=C(NCc1n[nH]c(=S)n1-c1cccc(C(F)(F)F)c1)c1ccc(S(=O)(=O)N2CCCC2)cc1 was read as EP2 antag 5, EP2 mod 24, OX1R antag-1 9, GPR7 antag -10, OX1R antag-2 50* and CHO parental Ca -4.
O=C(c1cccc(S(=O)(=O)N2CCN(c3ccc(F)cc3)CC2)c1)N1CCCC(C(F)(F)F)C1 (centres undefined) was read as OX1R antag-1 -4, OX1R antag-2 20 and CHO parental Ca 37*.
CCN(CCCNS(=O)(=O)c1ccc2c(c1)oc(=O)n2C)c1cccc(C)c1 was read as EP2 antag 10, EP2 mod -12, OX1R antag-1 -7, GPR7 antag 17*, OX1R antag-2 12 and CHO parental Ca 0.
Screening Cc1ccc2nc3c(cc(C(N)=S)c(=N)n3CCCOC(C)C)c(=O)n2c1 returned EP2 antag 11, EP2 mod 23, OX1R antag-1 -32, GPR7 antag -8, OX1R antag-2 47* and CHO parental Ca -34.
COc1ccc(CC[N@+]2(C)COc3cc4oc(=O)cc(C)c4cc3C2)cc1OC was read as EP2 antag 51* and EP2 mod 16.
For O=C(CCCN1C(=O)c2ccccc2C1=O)NCCC1=CCCCC1 the results were EP2 antag 9, EP2 mod 0, OX1R antag-1 -28, GPR7 antag -3, OX1R antag-2 26 and CHO parental Ca -15.
For NS(=O)(=O)c1ccc(NC(=S)NCc2ccc(F)cc2)cc1 the results were EP2 antag 8, EP2 mod -16, OX1R antag-1 -8, GPR7 antag 10, OX1R antag-2 -4 and CHO parental Ca 2.
Screening COc1ccccc1NS(=O)(=O)c1ccc(C(=O)N2CCCC(C(F)(F)F)C2)cc1 (centres undefined) returned OX1R antag-1 9, OX1R antag-2 16 and CHO parental Ca -9.
Screening OC(Cn1nnc2ccccc21)Cn1c(C(F)(F)F)nc2ccccc21 (centres undefined) returned EP2 antag 15, EP2 mod 11, OX1R antag-1 -22, GPR7 antag 0, OX1R antag-2 3 and CHO parental Ca -20.
`Nc1nc(Nc2ccc(Cl)cc2)nc(NCc2ccco2)c1[N+](=O)[O-]` gave EP2 antag 1, EP2 mod 65*, OX1R antag-1 -43, GPR7 antag -35, OX1R antag-2 24 and CHO parental Ca -34.
Nc1ccc2c3c(cccc13)CC2 was read as EP2 antag 7, EP2 mod -45, OX1R antag-1 71*, GPR7 antag 1, OX1R antag-2 13 and CHO parental Ca 60*.
`COc1cccc(CNS(=O)(=O)c2cc(-c3cc(C)no3)ccc2C(C)C)c1` gave OX1R antag-1 -13, GPR7 antag 18, OX1R antag-2 20 and CHO parental Ca -14.
